# Sampled rows, rich in hits. Any-hit rate of the full collection: about 0.89%.
# MIN6 prolif-1 – inducers of MIN6 beta-cell proliferation, primary screen, ATP luminescence, uHTS. 330,000 tested, 0.29% active. MIN6 cells proliferation, ATPlite luminescence, 48 h; cells starved in 0.2% serum; 100% = growth in 10% serum. proliferation, % at 10 µM;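 active = compounds whose signal lies at least 3.5 SD above the mean of all wells on their plate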;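 also: 0% = DMSO-treated cells in low-serum medium and 100% = 10% serum control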
# XiGFP reactiv – activators of inactive X chromosome reactivation, primary screen, imaging, XiGFP fibroblasts, GFP high-content imaging, set 2; XiGFP mouse fibroblasts, % GFP-positive cells imaging, 3 d; cells co-treated with 5-aza-dC sensitizer; scaled so ellipticine positive control = 100%; activation, % at 7.58 µM; 360,000 tested, 0.055% active; AID 743238, 2013;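 active = mean normalized replicate activation at least 10% and every replicate at or above 10%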;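 also: 0% = median of on-plate neutral control wells and 100% = ellipticine 6 µM median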
#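 material = 68-5-11 XiGFP fibroblast line | medium = DMEM plus 5-aza-dC sensitizer | schedule = 3 days compound exposure | benchmarks = positive control ellipticine, 6 µM final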
# Arrestin-AP2 inh – inhibitors of beta-arrestin/AP2 binding, primary screen, biochemical, GPCR trafficking, flow cytometry. beta-arrestin 1 C-terminal peptide binding to AP2 beta2-adaptin appendage (human). FITC-arrestin peptide / GST-AP2 beads; AP2 beta2 appendage carries R879A mutation. inhibition, % at 10 µM. 340,000 tested, 0.31% active. AID 504490, 2011;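 active = inhibition above a set limit, near 3 SD of compounds lacking own fluorescence, cut at about 54% in these data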;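 also: plate controls were DMSO wells for no effect and 5 µM unlabelled arrestin peptide for full effect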
#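 test system = AP2 appendage R879A on GSH beads | buffer or medium = PBS plus Tween 20 (0.05%) and BSA (0.1%) | incubation = 12 min plus 1 h, RT | detection = bead flow cytometry, FITC channel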
# T cell modulator – modulators of CD8 T cell-vesicle binding, primary screen, mouse 2C CD8+ T cells, flow cytometry. 2C CD8+ T cell-vesicle binding; stronger effect = lower value. response (vesicle binding), % at 7 µM. 330,000 tested, 0.068% active. AID 2052, 2009;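 active = response, share of CD8 T cells binding vesicles, and their 90th percentile fluorescence all below set limits, cut at about 80% in these data, passing the limit was not always enough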;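 also: values below 100% mean blocked vesicle binding to the CD8+ T cells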
#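 Material: 2C TCR transgenic mouse naive CD8+ T cells, MACS-purified. Also added: QL9-charged Drosophila Ld/ICAM-1/B7-1 vesicles. Timing: binding 1.5 h at 37 °C. Measured by: high-throughput flow cytometry with anti-B7-1 and anti-CD8 staining. Read-out: percent CD8+ FL2 mean versus row control. Controls: Unloaded micro-vesicles (low), QL9 vesicles with 0.7% DMSO (high).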
# NTR1 ag – agonists of human NTR1, primary screen, imaging, U2OS cells, beta-arrestin-GFP, high content; activation, % at 20 µM; NTR1-U2OS beta-arrestin-GFP spot imaging, agonist mode; Neurotensin receptor type 1 (Homo sapiens), P30989; 330,000 tested, 0.17% active;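 active = activation at or above 40% of the spot to cytoplasm intensity ratio, with at least 20 cells analyzed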;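 also: 0% = DMSO without peptide and 100% = 100 nM NTR1 peptide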
# Target sequence (P30989 whole entry, looked up): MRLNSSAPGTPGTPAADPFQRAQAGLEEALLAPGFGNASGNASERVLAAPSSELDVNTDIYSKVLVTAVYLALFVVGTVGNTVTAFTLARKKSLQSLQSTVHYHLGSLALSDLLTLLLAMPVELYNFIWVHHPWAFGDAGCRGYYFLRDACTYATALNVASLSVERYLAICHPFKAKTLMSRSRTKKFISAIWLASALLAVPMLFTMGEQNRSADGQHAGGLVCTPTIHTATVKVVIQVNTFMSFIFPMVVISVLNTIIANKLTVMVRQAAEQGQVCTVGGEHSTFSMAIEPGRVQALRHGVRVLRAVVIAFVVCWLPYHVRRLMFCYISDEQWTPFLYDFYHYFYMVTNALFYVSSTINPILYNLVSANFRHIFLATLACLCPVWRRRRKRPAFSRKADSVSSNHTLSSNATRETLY
# V-ATPase pHluor – regulators of yeast V-ATPase proton pumping, primary screen, pHLuorin cytosolic pH fluorescence. S. cerevisiae. response, % at 10 µM. 350,000 tested, 0.37% active; in the data active = response mostly above about 7.3%, no sharp cut-off; inactive = mostly below about 5.4%; also: actives read high
# MIN6 prolif-2 – inducers of beta-cell proliferation in MIN6, confirmation, MIN6 cells, mouse; shares compounds with MIN6 prolif-1; ATPlite luminescence, 48 h; cells kept in 0.2% serum; scaled between 0.2% and 10% serum; proliferation increase, % at 50 µM; 920 tested, under 10 active;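 active = proliferation increase above 40% at any of the four tested concentrations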
# An asterisk follows results filed as active; i = inactive; · = no result given.
SMILES,MIN6 prolif-1,XiGFP reactiv,Arrestin-AP2 inh,T cell modulator,NTR1 ag,V-ATPase pHluor,MIN6 prolif-2
Cc1ccc(C(C(=O)NC2CCCCC2)N(CC2CCCO2)C(=O)CNC(=O)c2ccco2)cc1 (centres undefined),5.5*,·,-2.2,202.6,-1.2,-1.2,-0.9
COc1ccc(CCC(C)N(C)Cc2ccccc2)cc1 (centres undefined),6.6*,0.2,33.0,204.8,1.6,-2.9,-3.9
Cn1c(N2CCOCC2)nc2c1c(=O)n(Cc1ccc(Cl)c(Cl)c1)c(=O)n2C,-1.8,·,-3.2,286.3,0.0,-0.2,·
Cc1ccc(C(=O)N/C(=C/c2cccnc2)C(=O)NCc2ccco2)cc1,4.7*,-0.1,-3.1,245.3,-1.3,1.7,-1.4
COc1ccc(N(CC(=O)NCCc2ccccc2)C(=O)c2csnn2)cc1OC,6.2*,0.1,11.8,408.2,1.4,-3.7,0.5
C=CCN1C(=O)/C(=C/c2ccsc2)SC1=S,-0.1,0.3,6.6,103.6,1.8,0.5,·
O=[N+]([O-])c1ccc(-n2nnnc2CN2CCCCC2)cc1,9.3*,0.0,5.8,316.5,0.1,1.3,5.5
CC1CCCC(NC(=O)C2c3ccccc3C(=O)N2Cc2cccs2)C1C (centres undefined),0.0*,0.1,35.9,390.2,2.8,-2.1,-6.3
COC(=O)N1C(=O)[C@@](CC(C)C)(c2ccccc2)N1C(=O)OC,17.2*,·,·,619.6,3.6,·,-6.3
C=CCOc1ccc(-c2nc3c(c(=O)[nH]c(=O)n3CCCC)n2C)cc1OC,11.8*,0.0,40.7,152.8,2.3,-2.2,1.8
CC(=O)c1c(C(C)=O)c(C)n(-c2cccc([N+](=O)[O-])c2)c1C,0.0,0.0,-3.0,296.4,-1.0,5.7,·
Cc1ccc(S(=O)(=O)Cn2nnnc2C(CC(C)C)N2CCN(c3ccccc3)CC2)cc1 (centres undefined),-2.2,·,30.3,163.1,0.1,1.0,·
COc1ccc2c3c([nH]c2c1)[C@@H](CO)N(Cc1cccc(F)c1)CC31CCN(C(C)=O)CC1,·,0.1,·,·,·,·,·
CCc1cccc(OCCCCNCCCOC)c1,0.0,0.0,25.4,456.0,0.3,-5.2,·
CCOC(=O)c1c(C)[nH]c(C)c1C(=O)COC(=O)/C=C/c1ccccc1[N+](=O)[O-],9.1*,0.1,16.4,419.1,4.8,1.2,-4.8
COc1nc(N/N=C/c2ccc(C)cc2)nc(N2CCCCC2)n1,7.4*,0.4,-3.5,99.1,9.1,-0.4,-1.1
O=[N+]([O-])c1ccc(SCc2ccco2)cc1N1CCOCC1,-1.1,0.1,-0.3,278.1,2.7,-0.1,·
Cc1ccc(S(=O)(=O)N(C)C[C@@H]2Oc3ccc(NS(=O)(=O)c4ccc(Cl)cc4)cc3C(=O)N([C@@H](C)CO)C[C@H]2C)cc1,·,0.0,·,·,·,·,·
O=C(CN1CCCC1)Nc1c(C(=O)C2CC2)oc2ccccc12,7.1*,0.2,11.6,115.2,-0.6,-0.9,-4.0
CCOC(=O)N1CCN(CC(O)COc2ccccc2C(C)C)CC1 (centres undefined),0.2,·,32.8,279.4,1.5,6.3,·
Cc1ccc(S(=O)(=O)Nc2ccc3c(c2)C(=O)N([C@H](C)CO)C[C@@H](C)[C@@H](CN(C)C(=O)NC2CCCCC2)OCCCC[C@@H](C)O3)cc1,·,0.2,·,·,·,·,·
Cc1[nH]c2ccc(C(=O)OC(C)C(=O)NC3CCCCC3C)cc2c1C (centres undefined),13.2*,-0.1,7.7,316.3,-1.4,1.4,-6.5
Cc1ccccc1-c1ccc2c(c1)O[C@@H](CN(C)C(=O)C1CC1)[C@H](C)CN([C@@H](C)CO)S2(=O)=O,·,-1.0,·,·,·,·,·
O=C(CN(Cc1ccccc1Cl)C(=O)c1csnn1)NCCc1ccccc1,6.0*,0.2,20.7,371.6,-1.1,-4.4,-3.7
CCOC(=O)c1cnc2ccc(C(=O)OC)cc2c1NCCc1ccc(OC)c(OC)c1,0.0*,0.3,-2.2,i,0.9,-0.6,2.8
SMILES,MIN6 prolif-1,XiGFP reactiv,Arrestin-AP2 inh,T cell modulator,NTR1 ag,V-ATPase pHluor,MIN6 prolif-2
COc1ccc2c3c([nH]c2c1)[C@@H](CO)N(C(=O)c1ccc(F)cc1)CC31CN(C)C1,·,0.3,·,·,·,·,·
CC(C)(C)[C@H]1C=C(C(=O)NCc2ccccc2)O[C@@H](OCCCCO)C1,-4.1,0.0,13.3,0.0,1.9,8.2,·
CCOCCCNc1nc(=S)[nH]c2cc(OC)c(OC)cc12,7.2*,·,7.1,103.2,5.1,1.9,-0.3
C[C@H]1CN([C@@H](C)CO)C(=O)c2cc(NC(=O)CCN3CCOCC3)ccc2O[C@H]1CN(C)Cc1ccc(C(=O)O)cc1,·,-0.8,·,·,·,·,·
COC(=O)[C@H]1[C@H](CO)[C@H]2Cn3c(ccc(-c4ccccc4OC)c3=O)[C@H]2N1C(=O)c1cccnc1,·,0.0,·,·,·,·,·
CN(C)c1ccc(C(=S)N2CCOCC2)cc1,9.0*,·,-1.7,109.6,0.1,-62.5,-0.2
C[n+]1cc[nH]c1SCC(=O)c1ccccc1,1.2,·,32.9,355.6,0.9,0.7,·
CCOc1cccc(NC(=O)/C(C#N)=C\c2cn(CC(=O)O)c3ccccc23)c1,0.3,0.0,11.5,183.7,-0.6,-1.2,·
C[C@@H]1CN([C@H](C)CO)C(=O)c2cc(NS(=O)(=O)c3cn(C)cn3)ccc2O[C@H]1CN(C)Cc1ccc2c(c1)OCO2,·,0.1,·,·,·,·,·
CC1=C(c2ccccc2)C(=S)NC(C)(C)C1,5.6*,0.0,7.6,513.0,-0.8,4.8,-2.0
CCC(=O)N[C@@H]1CC[C@H](CCn2cc(C3CC3)nn2)O[C@@H]1CO,·,0.4,·,·,·,·,·
CN(Cc1cccs1)C(=O)COc1cccc2c1OC(C)(C)C2,9.9*,0.3,23.3,657.9,1.7,10.5,-1.0
CC(C)n1cnc2c(N(C)c3cccc(Cl)c3)nc(N(CCO)CCO)nc21,17.5*,0.0,-0.2,i,0.3,1.9,-0.5
O=P(O)(CCCP(=O)(O)CCc1ccccc1)CCc1ccccc1,8.8*,·,0.4,169.7,0.1,0.4,-3.5
O=C(CNC(=S)N(Cc1ccc(F)cc1)C1CCCCC1)NCCN1CCOCC1,-2.9,0.1,-3.6,143.0,4.3,-2.8,·
CCOc1ccccc1NC(=O)N1CCC(NC(=O)c2ccccc2C)CC1,7.8*,·,-16.3,287.3,-1.4,-0.1,2.4
C[C@H](CO)N1C[C@H](C)[C@H](CN(C)Cc2ccncc2)Oc2c(NS(=O)(=O)c3ccccc3)cccc2C1=O,·,-0.5,·,·,·,·,·
O=C(O)CNC(=S)N(Cc1ccc(F)cc1)C1CCCCC1,8.2*,0.0,32.5,781.2,0.3,-0.8,-2.5
